One experiment deals with B cell. Description: Immunosuppressive activity in CPG oligonucleotide-induced human B cells assessed as inhibition of IgG production by immune assay. Type of experiment: functional, cell-based. In a few lines:
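Human B cells stimulated with CpG oligonucleotide and cultured with compound for 7 days at 37 °C, 5% CO₂. IgG concentration in supernatants then measured by immunoassay.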

For a further experiment, the system named is PBMC. Put plainly: Immunosuppressive activity in human PBMC assessed as inhibition of cell proliferation using (methyl-3H)thymidine by mixed lymphocyte reaction assay. Type of experiment: functional, cell-based. In a few lines: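 PBMCs at 1.2 × 10⁶ cells/ml in RPMI-1640 with 10% heat-inactivated FCS and antibiotics. 100 µl of each cell suspension mixed with 20 µl diluted compound and cultured 6 days at 37 °C, 5% CO₂. 1 µCi (methyl-³H)thymidine per well added for the last 18 h. Cells harvested on glass filters and cpm counted by liquid scintillation.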

Experiment [1] concerns the target alpha-mannosidase (Canavalia ensiformis). Put plainly: Inhibition of jack bean alpha-mannosidase using p-nitrophenyl-alpha-D-mannopyranoside substrate incubated for 10 mins by UV spectrophotometry.
The subject of a further experiment is Jurkat. Put plainly: Cytotoxicity against human Jurkat cells assessed as cell viability after 3 hrs by WST1 assay. Conditions: 48 h, in the assay text read “after 48 hrs” for “after 3 hrs”; call rule not given here. Type of experiment: functional, cell-based. The method, boiled down: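 Jurkat cells in exponential growth seeded at 50 × 10³ per 200 µl complete medium, with compound dilution added (20 µl) and incubated 48 h at 37 °C, 5% CO₂. Untreated cells set maximum viability and 1% Triton X-100 (last 15 min) set minimum. After a further 3 h at 37 °C, optical density read at 450 nm.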
Background: Tetrazolium assays rely on reduction of a dye to a coloured formazan, in cell work by metabolically active cells.

A short description of experiment [2]: Inhibition of alpha-glucosidase (unknown origin) using p-nitrophenyl-alpha-D-glucopyranoside substrate incubated for 10 mins by UV spectrophotometry. The method, boiled down: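 α-Glucosidase (0.1 unit/ml) preincubated with compound 1 h at 37 °C. Reaction started with 10 mM p-nitrophenyl substrate in 100 mM phosphate buffer pH 6.8, run 10 min at 37 °C, and stopped with 0.1 M Na₂CO₃.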

Experiment [3] can be described thus: Inhibition of alpha-galactosidase (unknown origin) using p-nitrophenyl-alpha-D-galactopyranoside substrate incubated for 10 mins by UV spectrophotometry. In a few lines: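 α-Galactosidase (0.1 unit/ml) preincubated with compound 1 h at 37 °C. Substrate added in 200 mM sodium acetate buffer, reaction run 10 min at 37 °C, and stopped with 200 mM borate buffer pH 9.8.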

Among the data in ChEMBL document CHEMBL3351657, “γ-Hydroxyethyl piperidine iminosugar and N-alkylated derivatives: a study of their activity as glycosidase inhibitors and as immunosuppressive agents” (Bioorg Med Chem, 2014) are IC50 values, retold here.

A word on the IC50: it is the concentration that gives 50% inhibition.

As to `CCCCN1C[C@@H](O)C(O)(CCO)[C@@H](O)C1` (stereo partly specified), the IC50 in the experiment with B cell is above 50 µM; with PBMC it was above 10 µM; in experiment [1] it was 252 µM; in the experiment on Jurkat, above 10 µM; in experiment [2] (read-out: IC50), 360 µM; in experiment [3] (read-out: IC50), 167 µM.

For the molecule `OCCN1C[C@@H](O)C(O)(CCO)[C@@H](O)C1` (stereo partly specified), the IC50 with B cell is above 50 µM; with PBMC it was above 10 µM; in experiment [1] it was 873 µM; in the experiment on Jurkat it was above 10 µM; in experiment [2] (read-out: IC50) it was 252 µM; in experiment [3], “Not Active”.

Turning to `CCCCCCN1C[C@@H](O)C(O)(CCO)[C@@H](O)C1` (stereo partly specified), the IC50 was above 50 µM with B cell; above 10 µM in the experiment on PBMC; 183 µM in experiment [1]; above 10 µM in the experiment on Jurkat; “Not Active” in experiment [2]; 315 µM in experiment [3] (read-out: IC50).

For the molecule `CCCCCCCCN1C[C@@H](O)C(O)(CCO)[C@@H](O)C1` (stereo partly specified), the 50% inhibitory concentration (IC50) was above 50 µM with B cell; above 10 µM with PBMC; above 10 µM with Jurkat; “Not Active” in experiment [2]; “Not Active” in experiment [3].

As for `OCCN1C[C@H](O)[C@@H](O)[C@H](O)[C@H]1CO` [MIGLITOL], the IC50 was 171 µM in experiment [2] (read-out: IC50) and 1850 µM in experiment [3] (read-out: IC50).

Turning to `OCCC1(O)[C@H](O)CNC[C@@H]1O` (stereo partly specified), the IC50 in the experiment with B cell is above 50 µM; in the experiment on PBMC it was above 10 µM; in experiment [1] it was 1830 µM; with Jurkat, above 10 µM; in experiment [2] (read-out: IC50), 418 µM; in experiment [3] it was “Not Active”.

For the molecule `CCCCCCCCCCN1C[C@@H](O)C(O)(CCO)[C@@H](O)C1` (stereo partly specified), the IC50 with B cell was 15 µM; in the experiment with PBMC, above 10 µM; with Jurkat, above 10 µM; in experiment [2], “Not Active”; in experiment [3], “Not Active”.
